High-throughput results deposited in PubChem BioAssay by several laboratories.
PP1 inh = blocks human PP1-alpha phosphatase, a PP5 counter-screen; inhibition, % at 6.7 µM; P62136; purified PP1alpha, OMFP fluorescence; 320,000 tested, 0.9% active; AID 2235;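 active = inhibition above the mean inhibition of all tested compounds plus 3 SD, computed separately for each screening campaign, cut at about 15% in these data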
PREPL inh = human PREPL enzyme inhibition | Q4J6C6 | recombinant PREPL, fluorescence polarization activity-based probe | inhibition, % at 5.96 µM | 320,000 tested, 0.68% active; in the data active = inhibition above about 43%
Target sequence (Q4J6C6 whole entry, looked up): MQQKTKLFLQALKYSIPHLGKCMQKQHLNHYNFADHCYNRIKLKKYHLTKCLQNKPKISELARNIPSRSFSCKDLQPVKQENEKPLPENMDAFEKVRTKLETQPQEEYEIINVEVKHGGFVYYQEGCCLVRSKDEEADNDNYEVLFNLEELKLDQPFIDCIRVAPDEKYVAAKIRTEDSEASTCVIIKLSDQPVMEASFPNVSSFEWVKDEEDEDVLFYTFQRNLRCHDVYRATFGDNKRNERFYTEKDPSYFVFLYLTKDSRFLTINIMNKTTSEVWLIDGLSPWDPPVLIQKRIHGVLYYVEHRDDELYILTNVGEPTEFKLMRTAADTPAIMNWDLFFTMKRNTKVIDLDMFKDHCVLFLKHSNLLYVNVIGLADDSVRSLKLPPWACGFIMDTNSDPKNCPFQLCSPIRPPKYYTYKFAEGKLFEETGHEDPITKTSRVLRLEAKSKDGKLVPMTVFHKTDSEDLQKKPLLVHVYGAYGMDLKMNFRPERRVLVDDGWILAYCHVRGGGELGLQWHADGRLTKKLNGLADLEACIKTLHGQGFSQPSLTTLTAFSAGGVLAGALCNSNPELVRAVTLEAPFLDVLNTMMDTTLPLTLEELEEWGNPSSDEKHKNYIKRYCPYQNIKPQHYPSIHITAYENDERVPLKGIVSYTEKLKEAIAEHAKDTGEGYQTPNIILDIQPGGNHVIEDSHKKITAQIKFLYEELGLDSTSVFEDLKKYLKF
UCH37 inh = human UCH37 deubiquitinating enzyme inhibition; Q9Y5K5; purified proteasome/UCH37, Ub-AMC cleavage fluorescence; inhibition, % (test concentration not listed); 330,000 tested, 0.33% active; AID 588478;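 active = mean inhibition over replicate wells above about 20%, limit read from the data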
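Material: human UCH37 enzyme supplied as purified proteasome complex / Amount: 0.15 nM proteasome as dispensed / Buffer or medium: pH 7.4 Tris-HCl (50 mM) with ovalbumin, ATP-MgCl2, DTT / Times: preincubation 30 min, reaction 25 min, room temperature / Technique: AMC fluorescence from Ub-AMC cleavage, excitation 355 nm, emission 460 nm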
Fh CTSL1 inh = cathepsin L1 inhibition, PFM18AAP counter-screen; recombinant F. hepatica cathepsin L1, Z-Leu-Arg-MCA fluorescence; inhibition, % at 5.96 µM; 300,000 tested, 0.49% active;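 active = inhibition above the mean of all tested compounds plus 3 SD, set per screening campaign, cut at about 17% in these data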
PP5 primary = PP5 (human) phosphatase inhibition; P53041; purified PP5c, OMFP substrate fluorescence; inhibition, % at 6.7 µM; 320,000 tested, 0.18% active;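 active = inhibition above the campaign's mean inhibition across all tested compounds plus 3 SD, cut at about 9.5% in these data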
UBC13 polyUb = human UBC13 polyubiquitination inhibition | P61088 | UBC13 polyubiquitin chain formation, TR-FRET | inhibition, % at 20 µM | 330,000 tested, 0.47% active; in the data active = inhibition above about 45%, passing the limit was not always enough
A number is an active result; . = inactive; ? = inconclusive; / = not tested or not shown. Shown are actives, neighbours in structure and some others; about 2.3% of the full set was active somewhere.

SMILES	PP1 inh	PREPL inh	UCH37 inh	Fh CTSL1 inh	PP5 primary	UBC13 polyUb
COc1cc(C=NNC(=O)C(N)=O)ccc1OC(=O)c1cccs1	/	/	.	/	/	/
CCOC(=O)[C@@H]1[C@H]2COc3ccc(Br)cc3[C@@H]2N2C(=O)N(c3ccc(F)cc3)C(=O)[C@@]12C	/	.	20.4	/	/	.
COc1ccc(OC)c(S(=O)(=O)NN=C(C)c2c[nH]c3ccccc23)c1	/	/	.	/	/	/
ON=Cc1cc2ccccc2n1Cc1ccccc1F	/	/	.	/	/	/
O=C(NN=C(c1ccccc1)c1ccncc1)c1ccc2c(c1)OCO2	/	/	.	/	/	/
Cc1cc(O)c(C(C)C)cc1N=Nc1ccccc1C(=O)O	.	.	.	.	.	.
COc1nonc1NC(=O)CSc1nc2ccccc2[nH]1	.	.	.	.	.	.
COC(=O)CCC(=O)OC1(C)C(=O)C2=CN(Cc3ccc(OC)cc3)C(c3ccc(OC)cc3)=CC2=C(Br)C1=O (stereo not given)	.	.	.	.	.	.
CCN(CC)CCN(C(=O)CCS(=O)(=O)c1ccccc1)c1nc2cc3c(cc2s1)OCO3	.	.	.	76	.	.
O=C(O)CCN1C(=O)/C(=C\c2ccc(-c3nc4ccccc4s3)o2)SC1=S	.	.	92	.	.	.
CC(=NNC(=O)c1ccccn1)c1ccc(Cl)cc1	/	/	.	/	/	/
Cc1ccccc1OCC(=O)OC(C)C(=O)NC1CCCC1 (stereo not given)	.	.	.	/	.	.
COc1ccc(Cl)cc1NC(=S)NNC(=O)CC(C)C	.	.	.	27	.	.
CC(O)[C@H](NC(=O)C1(c2ccccc2)CCN(C(=O)OC(C)(C)C)CC1)C(=O)O (stereo not given in full)	.	.	.	30	.	.
NC(=S)N/N=C\c1c2ccccc2cc2ccccc12	.	.	/	84	.	/
CCOc1ccccc1NC(=O)C(=O)NN=Cc1ccc([N+](=O)[O-])cc1	/	/	.	/	/	/
COc1ccccc1-c1nnc(NC(=O)c2ccc(S(=O)(=O)N(C)CC3CCCO3)cc2)o1 (stereo not given)	17	.	.	.	.	.
Clc1ccc2nc(CN3CCCc4ccccc43)cn2c1	.	67	.	.	.	.
O=C1CSC(c2cccc([N+](=O)[O-])c2)N1c1c(F)cccc1F (stereo not given)	.	.	.	20.2	.	.
CCCOc1ccc(C2C(C(=O)c3ccc(C)o3)=C(O)C(=O)N2Cc2ccco2)cc1OCC (stereo not given)	35	.	.	.	.	.
CCOC(=O)C(Cc1ccc(O)cc1)NC(=O)CNC(=O)C(CC(C)C)NC(=O)OC(C)(C)C (stereo not given)	.	.	.	29	.	.
Cc1nn(-c2ccc(Cl)cc2Cl)c(=O)c2ccccc12	.	.	.	.	.	.
Cc1cc(C=NNC(N)=S)c(C)n1-c1cccc(Cl)c1	/	/	.	/	/	/
COc1ccc(OC)c(C=NNC(=O)C(O)c2ccccc2)c1 (stereo not given)	/	/	.	/	/	/
CC(=NNC(=O)c1ccc(NN=C(C)c2ccc(O)cc2)cc1)c1ccc(O)cc1	/	/	.	/	/	/
SMILES	PP1 inh	PREPL inh	UCH37 inh	Fh CTSL1 inh	PP5 primary	UBC13 polyUb
COc1cc(C(=O)Nc2ccccn2)cc(OC)c1OC	.	.	.	18	.	.
O=C1CC(Sc2ncccn2)C(=O)N1c1ccccc1 (stereo not given)	.	.	.	.	.	.
Nc1ccc(C(=O)n2c3ccccc3c3ccccc32)cc1	.	.	28	.	.	?
COc1ccc(Nc2ccccc2N)cc1	.	.	.	.	.	.
CCc1cc2c(SCC(=O)O)ncnc2s1	.	.	.	.	.	.
CSc1ccccc1NC(=O)c1cc(-c2cccnc2)nc2ccc(Br)cc12	17.0	.	.	.	.	.
O=C(CC=NOCc1ccc(F)cc1Cl)c1cnc(-c2ccccc2)s1	/	/	.	/	/	/
COc1ccc(C=NNC(=O)c2ccccc2O)cc1Cn1cc([N+](=O)[O-])cn1	/	/	.	/	/	/
CN(C(=O)c1cc([N+](=O)[O-])ccc1N1CCCC1)C1CCCCC1	.	.	.	22	.	.
COc1cc(/C=N/NC(=O)CNC(=O)c2ccco2)ccc1O	.	.	/	28	.	.
O=C(Nc1ccc(Br)cn1)C1CCCN1S(=O)(=O)c1ccccc1 (stereo not given)	.	.	30	.	.	.
O=C(NN=CC1CC=CCC1)c1cc(Br)ccc1O (stereo not given)	/	/	.	/	/	/
CC(=NNC(=O)C(O)c1ccccc1)c1ccc(Cl)s1 (stereo not given)	/	/	.	/	/	/
